Test results published in paper PMC4561049 (Drugs in R&D, 2015).

Experiments:
[1] = assay type: in vivo, human
Procedure, shortened: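 Plasma sampling on day 28 in a subset of patients at overnight sites, after both the morning and the evening inhaled doses: 1 h–0 min pre-dose, then 0–30 min, 30 min–2 h, 2–6 h and 6–11 h post-dose. Samples were assayed by HPLC–MS (LLOQ 25 pg/mL), and concentrations were log-transformed. A two-compartment model with first-order absorption was fitted in NONMEM 7 by Monte Carlo importance sampling.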

[2] = test system: patients with moderate-to-severe COPD; assay: Population pharmacodynamic Emax model of day 29 trough FEV1 in COPD patients; assay type: in vivo, human
Procedure, shortened: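 COPD patients (≥40 y, ≥10 pack-years) received inhaled DISKUS test compound for 4 weeks: 100, 400 or 800 μg once daily (morning) or 100, 200 or 400 μg twice daily. Day 29 trough FEV1 (Vitalograph) was the mean of the 11 and 12 h post-evening-dose readings on day 28. An Emax model on total daily dose, with both regimens pooled, was fitted in NONMEM 7 (FOCE with interaction).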

[3] = test system: patients with moderate-to-severe COPD; assay: Relationship between systemic exposure; assay type: in vivo, human; details: 0 to 4 h, day 1 and day 28; 100-800 μg once daily, 100-400 μg twice daily
Procedure, shortened: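 Individual observed plasma Cmax was plotted against maximum glucose, heart rate, QTcF (Fridericia correction) and potassium over 0–4 h on day 1 and day 28. Relationships were explored graphically only. Placebo Cmax was set to 0 pg/mL, and below-LLOQ values were plotted as 12.5 pg/mL (half of the 25 pg/mL LLOQ).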

[4] = test system: patients with moderate-to-severe COPD; details: cited from earlier work
[5] = test system: patients with COPD; details: 1200 µg once daily; cited from earlier work

With COc1cc(NC(=O)CCN2CCC(OC(=O)Nc3ccccc3-c3ccccc3)CC2)c(Cl)cc1CNC[C@H](O)c1ccc(O)c2[nH]c(=O)ccc12 [GSK961081, batefenterol] the Vd/F ([1]; human, plasma, inhaled) was 6.26 L, the “Interindividual variability CL/F” value ([1]; population PK model, column head Log estimate) was 0.594 and the “Intercept for E0 (FEV1 at zero dose)” value ([2]; Emax model of day 29 trough FEV1, 347 COPD patients) was 0.0650 L. The “ED50 (dose producing 50 % of the maximum effect)” value ([2]; Emax model of day 29 trough FEV1 versus total daily dose, 347 COPD patients) was 152 µg, the “Difference between once-daily and twice-daily dosing for day 29 trough FEV1” value ([2]; influence of dosing regimen on the PD model) was “no apparent difference” and the “Relationship between maximum QTcF and individual observed Cmax” value [3] was “No clear relationships”. The “Relationship between maximum glucose and individual observed Cmax” value [3] was “No clear relationships”, the “Relationship between maximum heart rate and individual observed Cmax” value [3] was “No clear relationships” and the “Relationship between minimum potassium and individual observed Cmax” value [3] was “No clear relationships”. For the same compound, the “Improvement in the trough FEV1” value ([4]; after 28 days of treatment) was 155 to 277 mL, the “Dose response of QTc prolongation” value [4] was “no apparent dose response” and the Onset of action [4] was “rapid onset of action”. The Tolerability [4] was “well tolerated”, the “Prolongation of various QTc intervals” value ([4]; in comparison with placebo or salmeterol) was 3 to 5 ms and the “Effect on glucose levels, potassium levels, heart rate, or blood pressure” value ([4]; safety findings of the primary publication) was “no effect”. The “Increase in the trough FEV1 from 400 to 800 μg” value ([4]; total daily dose) was “only a small increase” and the “Prolongation of the QT interval” value [5] was “no prolongation of the QT interval”.
